Test results as given in ChEMBL document CHEMBL1157620, “1-(Aryl)-6-[alkoxyalkyl]-3-azabicyclo[3.1.0]hexanes and 6-(aryl)-6-[alkoxyalkyl]-3-azabicyclo[3.1.0]hexanes: a new series of potent and selective triple reuptake inhibitors” (J Med Chem, 2010).

How the values were obtained:
[1] = target: Sodium-dependent dopamine transporter (Homo sapiens, UniProt Q01959); assay: Displacement of [3H]WIN-35428 from human recombinant DAT expressed in BacMam virus-transduced cells by scintillation proximity assay; assay type: cell-based
[2] = target: Sodium-dependent noradrenaline transporter (Homo sapiens, UniProt P23975); assay: Displacement of [3H]nisoxetine from human recombinant NET expressed in BacMam virus-transduced cells by scintillation proximity assay; assay type: cell-based
Summary of the method: (§1)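 BacMam-transduced membranes in SPA format. SERT: 1 mg/mL beads, 6 μg/mL membranes, 3 nM [3H]citalopram. NET: 2 mg/mL beads, 40 μg/mL membranes, 10 nM [3H]nisoxetine. Incubated overnight at room temperature; pKi from pIC50 by Cheng-Prusoff.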

[3] = target: Sodium-dependent serotonin transporter (Homo sapiens, UniProt P31645); assay: Displacement of [3H]citalopram from human recombinant SERT expressed in BacMam virus-transduced cells by scintillation proximity assay; assay type: cell-based; summary of the method: as §1
Cytochrome P450 1A2 = target: T1, Cytochrome P450 1A2 (Homo sapiens, UniProt P05177); assay: Inhibition of human CYP1A2 by fluorescence assay; assay type: ADME
T1 sequence (P05177 whole entry): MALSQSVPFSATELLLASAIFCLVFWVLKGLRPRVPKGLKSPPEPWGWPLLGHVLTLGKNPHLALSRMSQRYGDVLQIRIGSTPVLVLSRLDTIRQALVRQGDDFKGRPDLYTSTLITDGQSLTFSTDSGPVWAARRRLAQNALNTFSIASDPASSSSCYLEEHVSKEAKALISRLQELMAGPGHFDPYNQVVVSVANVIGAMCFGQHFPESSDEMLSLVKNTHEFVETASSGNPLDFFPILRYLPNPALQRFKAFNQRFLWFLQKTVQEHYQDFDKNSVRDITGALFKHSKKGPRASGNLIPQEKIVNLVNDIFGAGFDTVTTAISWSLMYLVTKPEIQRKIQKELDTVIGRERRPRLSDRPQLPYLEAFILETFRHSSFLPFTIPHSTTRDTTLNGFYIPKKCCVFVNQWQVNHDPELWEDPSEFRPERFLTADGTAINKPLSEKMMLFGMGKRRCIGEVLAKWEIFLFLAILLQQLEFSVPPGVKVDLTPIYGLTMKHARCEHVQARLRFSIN
Summary of the method: (§2)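 Recombinant human P450 bactosomes (0.1 mg/mL) in 50 mM phosphate, pH 7.4. Test compound at 0.1-10 μM, preincubated 10 min at 37 °C with fluorogenic substrate: ethoxyresorufin 0.5 μM (1A2), FCA 50 μM (2C9), BMC 10 μM (2C19), MMC 10 μM (2D6).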

Cytochrome P450 2C9 = Cytochrome P450 2C9 (Homo sapiens, UniProt P11712); assay: Inhibition of human CYP2C9 by fluorescence assay; assay type: ADME; summary of the method: as §2
Cytochrome P450 2C19 = Cytochrome P450 2C19 (Homo sapiens, UniProt P33261); assay: Inhibition of human CYP2C19 by fluorescence assay; assay type: ADME; summary of the method: as §2
Cytochrome P450 2D6 = Cytochrome P450 2D6 (Homo sapiens, UniProt P10635); assay: Inhibition of human […] by fluorescence assay; assay type: ADME; summary of the method: as §2
Cytochrome P450 3A4 = Cytochrome P450 3A4 (Homo sapiens, UniProt P08684); assay: Inhibition of human CYP3A4 by fluorescence assay
Homo sapiens [4] = species: Homo sapiens; assay: Selectivity for human recombinant SERT over human recombinant DAT
Homo sapiens [5] = species: Homo sapiens; assay: Selectivity for human recombinant NET over human recombinant DAT
[6] = Blood clearance in rat; assay type: ADME, organism-based
[7] = (§3) Half life in rat; assay type: ADME, organism-based; settings: in vivo
[8] = Volume of distribution in rat; assay type: ADME, organism-based; settings: in vivo
[9] = Bioavailability in rat; assay type: ADME, organism-based; settings: in vivo
[10] = Ratio of drug level in brain to blood in rat; assay type: ADME, tissue-based; settings: read-out: BBR
[11] = Fraction unbound in rat brain; assay type: ADME, tissue-based; settings: brain
Rattus norvegicus = species: Rattus norvegicus; assay: as §3; assay type: ADME, organism-based; settings: in vivo
[12] = (§4) Intrinsic clearance in human liver microsomes assessed per gram of protein at 0.5 uM after 30 mins by HPLC-MS/MS analysis; assay type: ADME, Microsome; settings: liver microsomes
Summary of the method: (§5)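 Compound at 0.5 μM with rat or human liver microsomes (0.5 mg protein/mL), 50 mM phosphate, pH 7.4, 37 °C, started with NADPH. Sampled at 0-30 min, acetonitrile quench, HPLC-MS/MS. CLi from first-order elimination constant, scaled assuming 52.5 mg microsomal protein/g.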

[13] = (§6) Intrinsic clearance in rat liver microsomes assessed per gram of protein at 0.5 uM after 30 mins by HPLC-MS/MS analysis; assay type: ADME, Microsome; settings: liver microsomes; summary of the method: as §5
Liver microsomes [14] = assay: as §4; assay type: ADME, Microsome; settings: microsomes, 0.5 h, 0.5 µM; summary of the method: as §5
Liver microsomes [15] = assay: as §6; assay type: ADME, Microsome; settings: microsomes, 0.5 h, 0.5 µM; summary of the method: as §5

Sequence of Cytochrome P450 2C9 (P11712 whole entry): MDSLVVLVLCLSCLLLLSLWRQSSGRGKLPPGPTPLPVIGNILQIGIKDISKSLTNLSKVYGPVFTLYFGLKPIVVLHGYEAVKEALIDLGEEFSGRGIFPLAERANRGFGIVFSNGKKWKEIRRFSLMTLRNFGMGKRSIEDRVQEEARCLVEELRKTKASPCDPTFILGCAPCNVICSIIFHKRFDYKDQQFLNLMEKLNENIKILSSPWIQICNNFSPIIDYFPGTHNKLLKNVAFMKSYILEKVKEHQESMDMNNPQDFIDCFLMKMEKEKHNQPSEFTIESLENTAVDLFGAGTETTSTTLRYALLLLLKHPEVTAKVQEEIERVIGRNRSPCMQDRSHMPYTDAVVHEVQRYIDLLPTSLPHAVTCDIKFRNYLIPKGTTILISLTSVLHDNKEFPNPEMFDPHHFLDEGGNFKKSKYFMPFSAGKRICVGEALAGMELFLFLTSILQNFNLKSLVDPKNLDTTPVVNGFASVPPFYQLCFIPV
Sequence of Cytochrome P450 2C19 (P33261 whole entry): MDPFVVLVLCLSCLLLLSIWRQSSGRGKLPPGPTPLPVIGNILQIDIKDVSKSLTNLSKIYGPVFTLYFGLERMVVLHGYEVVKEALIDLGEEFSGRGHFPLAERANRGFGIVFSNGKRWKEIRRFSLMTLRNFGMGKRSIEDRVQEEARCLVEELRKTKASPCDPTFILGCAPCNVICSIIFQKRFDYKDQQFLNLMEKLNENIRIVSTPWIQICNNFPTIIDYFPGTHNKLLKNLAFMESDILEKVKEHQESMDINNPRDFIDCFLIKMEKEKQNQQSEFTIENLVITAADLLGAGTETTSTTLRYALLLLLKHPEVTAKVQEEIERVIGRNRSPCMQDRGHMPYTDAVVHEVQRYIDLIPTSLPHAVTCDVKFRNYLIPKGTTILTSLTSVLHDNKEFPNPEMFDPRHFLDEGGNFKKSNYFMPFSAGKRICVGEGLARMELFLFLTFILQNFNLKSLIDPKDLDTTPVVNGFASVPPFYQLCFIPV
Sequence of Sodium-dependent dopamine transporter (Q01959 whole entry): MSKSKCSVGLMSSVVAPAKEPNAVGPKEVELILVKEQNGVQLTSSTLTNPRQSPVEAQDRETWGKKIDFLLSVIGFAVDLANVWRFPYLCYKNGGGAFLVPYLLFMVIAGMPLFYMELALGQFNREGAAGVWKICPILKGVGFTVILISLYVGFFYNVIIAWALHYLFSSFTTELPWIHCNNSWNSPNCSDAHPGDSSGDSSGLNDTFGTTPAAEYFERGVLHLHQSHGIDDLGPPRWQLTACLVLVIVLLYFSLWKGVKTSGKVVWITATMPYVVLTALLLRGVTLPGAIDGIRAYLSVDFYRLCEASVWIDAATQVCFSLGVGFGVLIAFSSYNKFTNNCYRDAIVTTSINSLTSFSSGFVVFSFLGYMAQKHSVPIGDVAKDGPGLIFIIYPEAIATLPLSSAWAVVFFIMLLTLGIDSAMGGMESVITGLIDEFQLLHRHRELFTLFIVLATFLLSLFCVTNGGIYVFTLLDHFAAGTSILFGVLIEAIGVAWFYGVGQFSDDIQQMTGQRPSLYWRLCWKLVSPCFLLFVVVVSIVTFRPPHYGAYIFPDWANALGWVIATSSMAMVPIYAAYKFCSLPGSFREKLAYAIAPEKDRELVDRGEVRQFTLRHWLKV
Sequence of Cytochrome P450 2D6 (P10635 whole entry): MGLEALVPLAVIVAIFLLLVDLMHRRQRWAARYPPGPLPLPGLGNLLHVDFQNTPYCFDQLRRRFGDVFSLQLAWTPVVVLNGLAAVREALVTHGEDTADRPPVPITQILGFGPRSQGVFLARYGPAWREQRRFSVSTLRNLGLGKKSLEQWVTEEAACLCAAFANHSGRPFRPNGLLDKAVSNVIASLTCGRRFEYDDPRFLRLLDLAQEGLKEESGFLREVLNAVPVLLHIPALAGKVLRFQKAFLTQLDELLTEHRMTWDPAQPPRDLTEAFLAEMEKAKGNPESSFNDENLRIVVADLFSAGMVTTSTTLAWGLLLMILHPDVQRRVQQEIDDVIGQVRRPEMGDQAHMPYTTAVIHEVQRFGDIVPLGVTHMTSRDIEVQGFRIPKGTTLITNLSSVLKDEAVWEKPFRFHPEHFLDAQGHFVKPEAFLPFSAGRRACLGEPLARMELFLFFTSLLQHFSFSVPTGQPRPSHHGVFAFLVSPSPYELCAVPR
Sequence of Cytochrome P450 3A4 (P08684 whole entry): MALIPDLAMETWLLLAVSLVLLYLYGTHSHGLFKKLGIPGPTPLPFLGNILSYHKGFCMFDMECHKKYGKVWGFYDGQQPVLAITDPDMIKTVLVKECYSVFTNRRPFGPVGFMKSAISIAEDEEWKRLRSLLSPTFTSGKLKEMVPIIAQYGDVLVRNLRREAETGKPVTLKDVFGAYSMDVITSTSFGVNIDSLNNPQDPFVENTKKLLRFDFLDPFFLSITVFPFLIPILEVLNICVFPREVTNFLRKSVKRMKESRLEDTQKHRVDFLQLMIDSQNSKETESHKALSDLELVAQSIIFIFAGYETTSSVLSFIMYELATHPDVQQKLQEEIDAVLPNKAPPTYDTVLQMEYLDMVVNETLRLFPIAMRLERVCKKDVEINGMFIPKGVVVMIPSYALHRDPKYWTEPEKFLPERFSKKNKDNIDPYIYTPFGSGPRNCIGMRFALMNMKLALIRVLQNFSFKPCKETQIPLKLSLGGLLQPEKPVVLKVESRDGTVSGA
Sequence of Sodium-dependent serotonin transporter (P31645 whole entry): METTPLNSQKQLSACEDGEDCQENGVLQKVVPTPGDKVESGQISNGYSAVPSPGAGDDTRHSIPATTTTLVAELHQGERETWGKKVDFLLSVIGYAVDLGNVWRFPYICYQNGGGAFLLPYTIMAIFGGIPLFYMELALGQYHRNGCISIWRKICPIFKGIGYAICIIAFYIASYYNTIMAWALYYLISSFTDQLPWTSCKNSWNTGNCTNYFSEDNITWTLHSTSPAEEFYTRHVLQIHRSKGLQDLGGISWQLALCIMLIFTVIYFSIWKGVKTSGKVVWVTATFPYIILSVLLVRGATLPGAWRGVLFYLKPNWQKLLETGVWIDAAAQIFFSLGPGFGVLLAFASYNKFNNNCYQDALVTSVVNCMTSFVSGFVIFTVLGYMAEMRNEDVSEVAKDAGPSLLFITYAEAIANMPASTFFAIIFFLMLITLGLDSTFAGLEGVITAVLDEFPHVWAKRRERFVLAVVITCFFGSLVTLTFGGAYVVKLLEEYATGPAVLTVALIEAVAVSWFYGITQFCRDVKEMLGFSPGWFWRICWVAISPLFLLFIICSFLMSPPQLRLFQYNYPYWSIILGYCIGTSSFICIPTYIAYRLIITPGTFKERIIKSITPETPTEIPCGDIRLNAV
Sequence of Sodium-dependent noradrenaline transporter (P23975 whole entry): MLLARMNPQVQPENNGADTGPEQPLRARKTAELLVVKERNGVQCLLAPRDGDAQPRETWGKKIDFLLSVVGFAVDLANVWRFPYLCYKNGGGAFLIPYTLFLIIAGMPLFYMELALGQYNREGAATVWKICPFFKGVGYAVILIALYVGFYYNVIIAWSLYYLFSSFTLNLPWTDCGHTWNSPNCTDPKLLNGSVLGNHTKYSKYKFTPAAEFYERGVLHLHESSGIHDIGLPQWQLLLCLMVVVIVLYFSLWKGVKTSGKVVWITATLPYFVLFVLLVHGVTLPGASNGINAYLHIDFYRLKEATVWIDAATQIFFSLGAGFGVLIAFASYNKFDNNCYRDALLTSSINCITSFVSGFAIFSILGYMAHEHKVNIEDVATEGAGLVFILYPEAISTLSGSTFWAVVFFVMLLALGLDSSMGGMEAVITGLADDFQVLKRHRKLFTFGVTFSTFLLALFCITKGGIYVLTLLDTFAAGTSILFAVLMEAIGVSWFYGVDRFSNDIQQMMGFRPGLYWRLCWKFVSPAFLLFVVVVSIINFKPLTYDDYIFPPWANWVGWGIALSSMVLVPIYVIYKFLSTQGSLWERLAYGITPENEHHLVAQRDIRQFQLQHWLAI

CCOC[C@H]1[C@@H]2CNC[C@@]21c1ccc(Cl)c(Cl)c1 (relative stereo)
Ki [1]: 25.1 nM
Ki [2]: 1.58 nM
Ki [3]: 0.398 nM
IC50 (Cytochrome P450 1A2): > 9000 nM
IC50 (Cytochrome P450 2C9): > 9000 nM
IC50 (Cytochrome P450 2C19): > 9000 nM
IC50 (Cytochrome P450 2D6): 4000 nM
IC50 (Cytochrome P450 3A4): > 9000 nM

COC[C@H]1[C@@H]2CNC[C@@]21c1ccc(Cl)c(Cl)c1 (relative stereo)
Selectivity ratio (Homo sapiens [4]): 70
Selectivity ratio (Homo sapiens [5]): 70

FC(F)(F)COC[C@@H]1[C@H]2CNC[C@]21c1ccc(Cl)c(Cl)c1 (stereo in doubt)
Ki [1]: 25.1 nM
Ki [2]: 1.58 nM
Ki [3]: 0.631 nM
clearance [6]: 42 mL/min/kg
half-life [7]: 1.4 h
Vd [8]: 3.2 L/kg
bioavailability [9]: 41%
Kp [10]: 18
fraction unbound [11]: 0.006

FC(F)(F)COC[C@H]1[C@@H]2CNC[C@@]21c1ccc(Cl)c(Cl)c1 (stereo in doubt)
Ki [1]: 50.1 nM
Ki [2]: 3.98 nM
Ki [3]: 1.26 nM
t1/2 (Rattus norvegicus): 1.4 h
Kp [10]: 18
fraction unbound [11]: 0.006

COC[C@@H]1[C@H]2CNC[C@]21c1ccc2ccccc2c1 (stereo in doubt)
Ki [1]: 25.1 nM
Ki [2]: 0.631 nM
Ki [3]: 0.0794 nM
IC50 (Cytochrome P450 1A2): 900 nM
IC50 (Cytochrome P450 2C9): > 4000 nM
IC50 (Cytochrome P450 2C19): > 4000 nM
IC50 (Cytochrome P450 2D6): > 4000 nM
IC50 (Cytochrome P450 3A4): > 4000 nM
CLint scaled at 0.5 µM [12]: 2.2 mL/min/kg
CLint scaled at 0.5 µM [13]: 3.9 mL/min/kg

CC(C)OC[C@@H]1[C@H]2CNC[C@]21c1ccc(Cl)c(Cl)c1 (stereo in doubt)
Ki [1]: 5.01 nM
Ki [2]: 0.251 nM
Ki [3]: 0.126 nM
IC50 (Cytochrome P450 1A2): > 8000 nM
IC50 (Cytochrome P450 2C9): > 8000 nM
IC50 (Cytochrome P450 2C19): > 8000 nM
IC50 (Cytochrome P450 2D6): > 8000 nM
IC50 (Cytochrome P450 3A4): > 8000 nM
CLint scaled at 0.5 µM [12]: 1.4 mL/min/kg
CLint scaled at 0.5 µM [13]: < 0.5 mL/min/kg

Clc1ccc([C@@]23CNC[C@@H]2[C@H]3COCC2CC2)cc1Cl (stereo in doubt)
Ki [1]: 12.6 nM
Ki [2]: 0.631 nM
Ki [3]: 0.316 nM
IC50 (Cytochrome P450 1A2): > 10000 nM
IC50 (Cytochrome P450 2C9): > 10000 nM
IC50 (Cytochrome P450 2C19): 3000 nM
IC50 (Cytochrome P450 2D6): 1000 nM
IC50 (Cytochrome P450 3A4): > 10000 nM
CL (Liver microsomes [14]): < 0.5 mL/min/g
CL (Liver microsomes [15]): 2.6 mL/min/g
clearance [6]: 72 mL/min/kg
half-life [7]: 1 h
Vd [8]: 5.2 L/kg
bioavailability [9]: 32%
Kp [10]: 10
fraction unbound [11]: 0.001
